The source made the active and inactive calls. Unless noted, the calls are words filed in the database; no cut-off is given here.
Experiments:
[1] = target: T1, Lipoprotein lipase (Bos taurus) (UniProt P11151); test: Induction of bovine LPL stabilization using intralipid as substrate at 3.12 uM preincubated for 10 mins with human recombinant ANGPTL4 followed by substrate addition measured after 45 mins relative to control
T1 sequence (whole entry): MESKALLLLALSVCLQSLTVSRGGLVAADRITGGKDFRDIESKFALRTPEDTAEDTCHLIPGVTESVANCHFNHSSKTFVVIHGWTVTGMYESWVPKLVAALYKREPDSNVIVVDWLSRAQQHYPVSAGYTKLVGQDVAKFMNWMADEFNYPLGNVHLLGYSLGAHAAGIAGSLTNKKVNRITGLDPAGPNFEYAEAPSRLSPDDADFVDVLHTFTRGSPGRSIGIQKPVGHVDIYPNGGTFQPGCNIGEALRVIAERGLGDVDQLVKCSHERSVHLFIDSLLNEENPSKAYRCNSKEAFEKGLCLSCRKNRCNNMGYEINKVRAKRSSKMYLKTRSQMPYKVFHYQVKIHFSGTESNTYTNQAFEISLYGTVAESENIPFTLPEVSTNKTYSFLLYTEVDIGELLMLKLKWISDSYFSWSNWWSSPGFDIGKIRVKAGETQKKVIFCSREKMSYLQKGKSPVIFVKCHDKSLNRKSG
Procedure, shortened: (§1)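 Compound in DMSO in buffer (50 mM potassium phosphate pH 7.4, 0.15 M NaCl, 0.01% Triton X-100), with human ANGPTL4 N-terminal fragment (aa 26-184, 75 nM final) and bovine LPL (15 nM final). Preincubated 10 min at 25 °C with shaking. Stopped after 45 min with 2.5% Triton X-100, and NEFA measured enzymatically. Activity normalised between DMSO+LPL+ANGPTL4 (0%) and DMSO+LPL (100%).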

[2] = target: T1, Lipoprotein lipase (Bos taurus); test: Induction of bovine LPL stabilization using intralipid as substrate at 6.25 uM preincubated for 10 mins with human recombinant ANGPTL4 followed by substrate addition measured after 45 mins relative to control; procedure, shortened: as §1
[3] = target: T1, Lipoprotein lipase (Bos taurus); test: Induction of bovine LPL stabilization using intralipid as substrate at 12.5 uM preincubated for 10 mins with human recombinant ANGPTL4 followed by substrate addition measured after 45 mins relative to control; procedure, shortened: as §1
[4] = target: T1, Lipoprotein lipase (Bos taurus); test: Induction of bovine LPL stabilization using intralipid as substrate at 25 uM preincubated for 10 mins with human recombinant ANGPTL4 followed by substrate addition measured after 45 mins relative to control; procedure, shortened: as §1

| Structure (SMILES) | Activity [1] | Activity [2] | Activity [3] | Activity [4] |
| --- | --- | --- | --- | --- |
| Cc1ccc(NC(=O)c2ccc(N3C(=O)c4ccc(C(=O)O)cc4C3=O)cc2N2CCCCC2)cc1 | inactive | inactive | inactive | 14.1% |
| Cc1ccc(NC(=O)c2cc(N3C(=O)c4ccc(C(=O)O)cc4C3=O)ccc2N2CCCCC2)cc1F | inactive | inactive | 53.3% | 72.1% |
| O=C(O)c1ccc2c(c1)C(=O)N(c1ccc(N3CCCCC3)c(C(=O)NCc3cccnc3)c1)C2=O | inactive | inactive | inactive | inactive |
| CCCCCCNc1ccc(N2C(=O)c3ccc(C(=O)O)cc3C2=O)cc1C(=O)Nc1ccc(C)cc1 | inactive | 60.6% | 47.1% | 67.2% |
| Cc1ccc(NC(=O)c2cc(N3C(=O)c4ccc(C(=O)O)cc4C3=O)ccc2Cl)cc1 | inactive | inactive | inactive | inactive |
| Cc1ccc(NC(=O)c2cccc(N3CCCCC3)c2N2C(=O)c3ccc(C(=O)O)cc3C2=O)cc1 | inactive | inactive | inactive | 7.3% |
| CCc1cccc(NC(=O)c2cc(N3C(=O)c4ccc(C(=O)O)cc4C3=O)ccc2N2CCCCC2)c1 | inactive | 9.2% | 63.4% | 71% |
| Cc1ccc(NC(=O)c2cc(N3C(=O)c4ccc(N)cc4C3=O)ccc2N2CCCCC2)cc1 | inactive | inactive | inactive | 11.4% |
| Cc1ccc(NC(=O)c2cccc(N3C(=O)c4ccc(C(=O)O)cc4C3=O)c2N2CCCCC2)cc1 | inactive | inactive | inactive | 13.5% |
| COc1ccc(N2C(=O)c3ccc(C(=O)O)cc3C2=O)cc1C(=O)Nc1ccc(C)cc1 | inactive | inactive | inactive | inactive |
| Cc1ccc(NC(=O)c2cc(Cl)cc(N3C(=O)c4ccc(C(=O)O)cc4C3=O)c2)cc1 | inactive | inactive | inactive | inactive |
| Cc1ccc(NC(=O)c2cc(Nc3ccccc3)cc(N3C(=O)c4ccc(C(=O)O)cc4C3=O)c2)cc1 | inactive | 4.2% | 73.1% | 89.4% |
| CCc1cccc(NC(=O)c2cc(N3C(=O)c4ccc(C(=O)O)cc4C3=O)ccc2Nc2ccccc2)c1 | inactive | 44.3% | 63.9% | 52.2% |
| Cc1ccc(NC(=O)c2cc(N3C(=O)c4ccc(C(=O)O)cc4C3=O)ccc2N2CCN(C)CC2)cc1 | inactive | inactive | inactive | inactive |
| CCCNc1ccc(N2C(=O)c3ccc(C(=O)O)cc3C2=O)cc1C(=O)Nc1ccc(C)cc1 | inactive | inactive | 6.2% | 39.7% |
| Cc1ccc(NC(=O)c2cc(N3C(=O)c4ccc(C(=O)O)cc4C3=O)ccc2N2CCCCC2)cc1C(F)(F)F | inactive | 19.4% | 42.2% | 65.8% |
| Cc1ccc(NC(=O)c2ccc(N3CCCCC3)c(N3C(=O)c4ccc(C(=O)O)cc4C3=O)c2)cc1 | inactive | inactive | 81.3% | 79% |
| CCc1ccc(NC(=O)c2cc(N3C(=O)c4ccc(C(=O)O)cc4C3=O)ccc2Nc2ccccc2)cc1 | inactive | 37.6% | 60.3% | 60% |
| Cc1ccc(NC(=O)c2cc(N3C(=O)c4ccc(C(=O)O)cc4C3=O)ccc2Br)cc1 | inactive | inactive | inactive | inactive |
